Measured values as given in ChEMBL document CHEMBL1136140, “Tripeptide inhibitors of Yersinia protein-tyrosine phosphatase” (Bioorg Med Chem Lett, 2003).
Square brackets hold non-standard residues; d marks the D form. Peptide text beside a SMILES is read from it. * marks the point of attachment. F2Pmp = N[C@@H](Cc1ccc(C(F)(F)P(=O)(O)O)cc1)C(=O)O; Fmoc = O=C(OCC1c2ccccc2-c2ccccc21)*; OBn = c1ccc(CO*)cc1

Key:
[1] = biological target: T1, Tyrosine-protein phosphatase non-receptor type 1 (Homo sapiens, UniProt P18031); experiment: Inhibition of human Protein-tyrosine phosphatase 1B expressed in Escherichia coli BL21 (DE3) cells
T1 sequence (P18031 whole entry): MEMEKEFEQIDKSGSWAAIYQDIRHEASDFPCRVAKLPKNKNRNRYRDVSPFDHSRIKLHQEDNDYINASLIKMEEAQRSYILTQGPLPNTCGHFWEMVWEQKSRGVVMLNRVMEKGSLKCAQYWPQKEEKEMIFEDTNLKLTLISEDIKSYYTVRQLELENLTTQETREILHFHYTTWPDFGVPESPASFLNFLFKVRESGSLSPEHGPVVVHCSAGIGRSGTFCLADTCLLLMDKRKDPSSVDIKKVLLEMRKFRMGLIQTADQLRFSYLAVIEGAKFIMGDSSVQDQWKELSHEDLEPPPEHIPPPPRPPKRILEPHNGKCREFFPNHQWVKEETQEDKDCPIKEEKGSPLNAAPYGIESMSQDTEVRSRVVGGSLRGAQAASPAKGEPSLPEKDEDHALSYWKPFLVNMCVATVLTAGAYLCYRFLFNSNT
Outline: (§1)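 Recombinant enzymes made in E. coli BL21(DE3) and purified as published previously. Assay run at 30 °C, pH 7.0, in 50 mM 3,3-dimethylglutarate, 1 mM EDTA, ionic strength brought to 150 mM with NaCl. Substrate pNPP fixed at each enzyme's Km. Enzyme added to start, NaOH quench, A405 read. Six to eight inhibitor concentrations used. IC50 obtained by fitting relative activity to a four-parameter slope-factor equation.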

[2] = biological target: Secreted effector protein (Yersinia pestis, UniProt O68720); experiment: Inhibition of Tyrosine phosphatase from Yersinia pestis expressed in Escherichia coli BL21 (DE3) cells; outline: as §1
[3] = biological target: T1, Tyrosine-protein phosphatase non-receptor type 1; experiment: Inhibitory potency against human Protein-tyrosine phosphatase 1B expressed in Escherichia coli BL21 (DE3) cells; outline: as §1

Secreted effector protein, sequence (O68720 whole entry): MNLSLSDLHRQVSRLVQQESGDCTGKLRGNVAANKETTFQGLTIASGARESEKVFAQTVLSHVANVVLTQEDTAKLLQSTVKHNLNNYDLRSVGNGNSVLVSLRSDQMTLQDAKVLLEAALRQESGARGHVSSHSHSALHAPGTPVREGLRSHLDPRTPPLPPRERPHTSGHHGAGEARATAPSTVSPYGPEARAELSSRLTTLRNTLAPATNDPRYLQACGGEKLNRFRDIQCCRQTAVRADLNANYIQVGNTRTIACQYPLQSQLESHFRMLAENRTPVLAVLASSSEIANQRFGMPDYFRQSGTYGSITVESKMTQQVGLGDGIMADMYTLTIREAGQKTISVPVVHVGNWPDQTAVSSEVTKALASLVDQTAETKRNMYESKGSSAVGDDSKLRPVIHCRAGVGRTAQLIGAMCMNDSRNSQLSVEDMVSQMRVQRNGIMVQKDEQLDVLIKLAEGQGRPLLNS

| SMILES | IC50 [1] [µM] | IC50 [2] [µM] | Ki [3] [µM] |
| --- | --- | --- | --- |
| CC(C)C[C@H](NC(=O)[C@H](Cc1ccc(OC(F)(C(=O)O)C(=O)O)cc1)NC(=O)[C@H](CCC(=O)OCc1ccccc1)NC(=O)OCC1c2ccccc2-c2ccccc21)C(N)=O | 1.5 | 2.9 |  |
| CC(C)C[C@H](NC(=O)[C@H](Cc1ccc(CC(=O)O)c(C(=O)O)c1)NC(=O)[C@H](CCC(=O)O)NC(=O)OCC1c2ccccc2-c2ccccc21)C(N)=O | 0.7 | > 800 |  |
| CC(C)C[C@H](NC(=O)[C@H](Cc1ccc(C(F)(F)C(=O)O)cc1)NC(=O)[C@H](CCC(=O)O)NC(=O)OCC1c2ccccc2-c2ccccc21)C(N)=O | 1.4 | > 800 |  |
| CC(C)C[C@H](NC(=O)[C@H](Cc1ccc(CC(=O)O)c(O)c1)NC(=O)[C@H](CCC(=O)O)NC(=O)OCC1c2ccccc2-c2ccccc21)C(N)=O | 4 | > 800 |  |
| CC(C)C[C@H](NC(=O)[C@H](Cc1ccc(C(F)(C(=O)O)C(=O)O)cc1)NC(=O)[C@H](CCC(=O)OCc1ccccc1)NC(=O)OCC1c2ccccc2-c2ccccc21)C(N)=O | 3.1 | 3.1 |  |
| CC(C)C[C@H](NC(=O)[C@H](Cc1ccc(OC(C(=O)O)C(=O)O)cc1)NC(=O)[C@H](CCC(=O)O)NC(=O)OCC1c2ccccc2-c2ccccc21)C(N)=O |  | > 800 | 29 |
| CC(C)C[C@H](NC(=O)[C@H](Cc1ccc(OCC(=O)O)c(C(=O)O)c1)NC(=O)[C@H](CCC(=O)OCc1ccccc1)NC(=O)OCC1c2ccccc2-c2ccccc21)C(N)=O | 8.3 | 10.5 |  |
| CC(C)C[C@H](NC(=O)[C@H](Cc1ccc(OCC(=O)O)c(C(=O)O)c1)NC(=O)[C@H](CCC(=O)O)NC(=O)OCC1c2ccccc2-c2ccccc21)C(N)=O | 54.7 | > 100 |  |
| CC(C)C[C@H](NC(=O)[C@H](Cc1ccc(C(C(=O)O)C(=O)O)cc1)NC(=O)[C@H](CCC(=O)O)NC(=O)OCC1c2ccccc2-c2ccccc21)C(N)=O | 0.8 | > 800 |  |
| CC(C)C[C@H](NC(=O)[C@H](Cc1ccc(C(F)(C(=O)O)C(=O)O)cc1)NC(=O)[C@H](CCC(=O)O)NC(=O)OCC1c2ccccc2-c2ccccc21)C(N)=O | 0.7 | > 800 |  |
| CC(C)C[C@H](NC(=O)[C@H](Cc1ccc(OCC(=O)O)cc1)NC(=O)[C@H](CCC(=O)OCc1ccccc1)NC(=O)OCCc1ccccc1)C(N)=O | 58.2 | 8 |  |
| CC(C)C[C@H](NC(=O)[C@H](Cc1ccc(OC(C(=O)O)C(=O)O)cc1)NC(=O)[C@H](CCC(=O)OCc1ccccc1)NC(=O)OCC1c2ccccc2-c2ccccc21)C(N)=O | 116 | 82 |  |
| CC(C)C[C@H](NC(=O)[C@H](Cc1ccc(CC(=O)O)c(C(=O)O)c1)NC(=O)[C@H](CCC(=O)OCc1ccccc1)NC(=O)OCC1c2ccccc2-c2ccccc21)C(N)=O | 44 | 142 |  |
| CC(C)C[C@H](NC(=O)[C@H](Cc1ccc(C(F)(F)P(=O)(O)O)cc1)NC(=O)[C@H](CCC(=O)OCc1ccccc1)NC(=O)OCC1c2ccccc2-c2ccccc21)C(N)=O (Fmoc-Glu(OBn)-[F2Pmp]-Leu-NH2) | 1.41 | 5.2 |  |
